The results in this text go back to ChEMBL document CHEMBL1773015, “2-Arylbenzothiazole, benzoxazole and benzimidazole derivatives as fluorogenic substrates for the detection of nitroreductase and aminopeptidase activity in clinically important bacteria” (Bioorg Med Chem, 2011).

Activity calls are given as the source filed them. The rule behind the calls is not given here.

The test system of assay [1] is Staphylococcus aureus. Briefly: Binding affinity to Staphylococcus aureus (MRSA) NCTC 11939 nitroreductase assessed as fluorescent colonies after 24 hrs by fluorescence staining. The procedure, abridged:
(§1)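 Columbia agar plates contained substrate at a final 100 mg/L, added from a 1-methyl-2-pyrrolidone solution to molten agar at 50 °C. Inoculum was a 10⁸ CFU/mL suspension in 0.85% saline, spread for single colonies, then incubated at 37 °C in air for 24 h. Colony fluorescence under UV light (365 nm) was graded as strong, moderate, weak or none, with colour noted.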

Assay [2] concerns Escherichia coli. As to the kind of experiment: Binding affinity to Escherichia coli NCTC 10418 nitroreductase assessed as fluorescent colonies after 24 hrs by fluorescence staining. An outline of the steps: as §1
In assay [3] the test system is Providencia rettgeri. As to the kind of experiment: Binding affinity to Providencia rettgeri NCTC 7475 nitroreductase assessed as fluorescent colonies after 24 hrs by fluorescence staining. An outline of the steps: as §1
The next assay has as its system Enterococcus faecalis. As to the kind of experiment: Binding affinity to Enterococcus faecalis NCTC 775 nitroreductase assessed as fluorescent colonies after 24 hrs by fluorescence staining. An outline of the steps:
as §1

Assay [4] concerns Serratia marcescens. Briefly: Binding affinity to Serratia marcescens NCTC 10211 nitroreductase assessed as fluorescent colonies after 24 hrs by fluorescence staining. The procedure, abridged: as §1
For another assay, the system named is Listeria monocytogenes. Briefly: Binding affinity to Listeria monocytogenes NCTC 11994 nitroreductase assessed as fluorescent colonies after 24 hrs by fluorescence staining. The procedure, abridged: as §1
Assay [5] deals with Enterobacter cloacae. As to the kind of experiment: Binding affinity to Enterobacter cloacae NCTC 11936 nitroreductase assessed as fluorescent colonies after 24 hrs by fluorescence staining. An outline of the steps:
as §1

A further assay relates to Streptococcus pyogenes. Briefly: Binding affinity to Streptococcus pyogenes NCTC 8306 nitroreductase assessed as fluorescent colonies after 24 hrs by fluorescence staining. The procedure, abridged:
as §1

Assay [6] concerns Staphylococcus epidermidis. Briefly: Binding affinity to Staphylococcus epidermidis NCTC 11047 nitroreductase assessed as fluorescent colonies after 24 hrs by fluorescence staining. An outline of the steps: as §1
For a further assay, the system named is Enterococcus faecium. As to the kind of experiment: Binding affinity to Enterococcus faecium NCTC 7171 nitroreductase assessed as fluorescent colonies after 24 hrs by fluorescence staining.
Assay [7] concerns Staphylococcus aureus. As to the kind of experiment: Binding affinity to Staphylococcus aureus NCTC 6571 nitroreductase assessed as fluorescent colonies after 24 hrs by fluorescence staining. The procedure, abridged:
as §1

Assay [8] has as its system Morganella morganii. Briefly: Binding affinity to Morganella morganii WS 462403 nitroreductase assessed as fluorescent colonies after 24 hrs by fluorescence staining. The procedure, abridged:
as §1

Assay [9] deals with Pseudomonas aeruginosa. Briefly: Binding affinity to Pseudomonas aeruginosa NCTC 10662 nitroreductase assessed as fluorescent colonies after 24 hrs by fluorescence staining. The procedure, abridged:
as §1

Assay [10] deals with Providencia rettgeri. Briefly: Binding affinity to Providencia rettgeri NCTC 7475 aminopeptidase assessed as fluorescent colonies after 24 hrs by fluorescence staining. The procedure, abridged: (§2)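 Substrate in 1-methyl-2-pyrrolidone was mixed into molten Columbia agar at 50 °C (final 100 mg/L). NCTC strains were subcultured on Columbia agar and suspended in 0.85% saline to 10⁸ CFU/mL by densitometer. Plates were spread for single colonies and incubated at 37 °C in air for 24 h. Colonies were viewed under UV light (365 nm) and fluorescence intensity and colour scored visually; growth was also scored.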

The test system of assay [11] is Serratia marcescens. Briefly: Binding affinity to Serratia marcescens NCTC 10211 aminopeptidase assessed as fluorescent colonies after 24 hrs by fluorescence staining. An outline of the steps: as §2
The test system of assay [12] is Enterobacter cloacae. As to the kind of experiment: Binding affinity to Enterobacter cloacae NCTC 11936 aminopeptidase assessed as fluorescent colonies after 24 hrs by fluorescence staining. An outline of the steps: as §2
For assay [13], the system named is Pseudomonas aeruginosa. As to the kind of experiment: Binding affinity to Pseudomonas aeruginosa NCTC 10662 aminopeptidase assessed as fluorescent colonies after 24 hrs by fluorescence staining. The procedure, abridged:
as §2

The test system of assay [14] is Escherichia coli. As to the kind of experiment: Binding affinity to Escherichia coli NCTC 10418 aminopeptidase assessed as fluorescent colonies after 24 hrs by fluorescence staining. An outline of the steps: as §2
Assay [15] deals with Morganella morganii. Briefly: Binding affinity to Morganella morganii WS 462403 aminopeptidase assessed as fluorescent colonies after 24 hrs by fluorescence staining. An outline of the steps: as §2

Turning to `Cn1c(-c2cc(Cl)ccc2[N+](=O)[O-])nc2ccccc21`, the outcome in the assay on Staphylococcus aureus [1], in the assay on Escherichia coli [2], with Providencia rettgeri [3], in the assay with Serratia marcescens [4], with Enterobacter cloacae [5] and with Staphylococcus aureus [7] was Active. The result in the assay with Morganella morganii [8] and in the assay on Pseudomonas aeruginosa [9] was Active. In addition, the outcome (in the assay with Enterococcus faecalis; in the assay with Listeria monocytogenes; in the assay on Streptococcus pyogenes; in assay [6]; in the assay on Enterococcus faecium) was inactive.
Consider `O=[N+]([O-])c1ccc(F)cc1-c1nc2ccccc2o1`, for which the outcome with Staphylococcus aureus [1], with Escherichia coli [2], in the assay with Providencia rettgeri [3], in the assay with Serratia marcescens [4], in the assay with Enterobacter cloacae [5] and with Staphylococcus aureus [7] was Active. Further, in the assay with Morganella morganii [8], the result was Active. Further, the result (with Enterococcus faecalis; in the assay on Listeria monocytogenes; in the assay with Streptococcus pyogenes; in [6]; with Enterococcus faecium; with Pseudomonas aeruginosa [9]) was inactive.
On to `COc1cc(-c2nc3ccccc3o2)c([N+](=O)[O-])cc1OC`, for which the result with Staphylococcus aureus [1], with Escherichia coli [2], in the assay on Providencia rettgeri [3], with Serratia marcescens [4], in the assay on Enterobacter cloacae [5] and in the assay on Staphylococcus aureus [7] was Active. For the same molecule, in the assay on Morganella morganii [8], the outcome was Active. The result (with Enterococcus faecalis; in the assay on Listeria monocytogenes; in the assay on Streptococcus pyogenes; in assay [6]; in the assay with Enterococcus faecium; in the assay on Pseudomonas aeruginosa [9]) was inactive.
For `O=[N+]([O-])c1ccccc1-c1nc2ccccc2s1`, the result (in the assay with Staphylococcus aureus [1]; in the assay with Escherichia coli [2]; in the assay with Providencia rettgeri [3]; with Serratia marcescens [4]; in the assay with Enterobacter cloacae [5]; in assay [6]) was Active. The outcome in the assay on Staphylococcus aureus [7] and in the assay with Morganella morganii [8] was Active. In addition, the outcome with Enterococcus faecalis, in the assay on Listeria monocytogenes, in the assay with Streptococcus pyogenes, with Enterococcus faecium and in the assay on Pseudomonas aeruginosa [9] was inactive.
In the case of `NCCC(=O)Nc1ccccc1-c1nc2ccccc2s1`, the result with Providencia rettgeri [10] and in the assay on Enterobacter cloacae [12] was inactive. The outcome in the assay on Serratia marcescens [11], in the assay with Pseudomonas aeruginosa [13], with Escherichia coli [14] and in the assay with Morganella morganii [15] was Active.
With `C[C@H](N)C(=O)Nc1ccccc1-c1nc2ccccc2s1`, the result in the assay with Providencia rettgeri [10], in the assay on Serratia marcescens [11], in the assay on Enterobacter cloacae [12], with Pseudomonas aeruginosa [13], in the assay with Escherichia coli [14] and in the assay with Morganella morganii [15] was Active.
`O=[N+]([O-])c1ccc(Cl)cc1-c1nc2ccccc2o1`: the outcome in the assay with Staphylococcus aureus [1], in the assay with Escherichia coli [2], in the assay with Providencia rettgeri [3], with Serratia marcescens [4], in the assay on Enterobacter cloacae [5] and in the assay with Staphylococcus aureus [7] was Active. In addition, the outcome in the assay with Morganella morganii [8] and with Pseudomonas aeruginosa [9] was Active. Moreover, the outcome (in the assay with Enterococcus faecalis; in the assay with Listeria monocytogenes; with Streptococcus pyogenes; in [6]; in the assay with Enterococcus faecium) was inactive.
As for `Cn1c(-c2ccccc2[N+](=O)[O-])nc2ccccc21`, the result with Staphylococcus aureus [1], with Escherichia coli [2], with Providencia rettgeri [3], in the assay on Enterococcus faecalis, with Serratia marcescens [4] and in the assay on Listeria monocytogenes was inactive. The outcome (with Enterobacter cloacae [5]; with Streptococcus pyogenes; in assay [6]; with Enterococcus faecium; with Staphylococcus aureus [7]; with Pseudomonas aeruginosa [9]) was inactive. Besides, the outcome in the assay on Morganella morganii [8] was Active.
As to `O=[N+]([O-])c1ccc(Cl)cc1-c1nc2ccccc2s1`, the outcome with Staphylococcus aureus [1], with Escherichia coli [2], in the assay on Providencia rettgeri [3], in the assay on Serratia marcescens [4], in the assay on Enterobacter cloacae [5] and with Staphylococcus aureus [7] was Active. The outcome in the assay with Morganella morganii [8] and with Pseudomonas aeruginosa [9] was Active. Further, the outcome (with Enterococcus faecalis; in the assay on Listeria monocytogenes; in the assay on Streptococcus pyogenes; in assay [6]; with Enterococcus faecium) was inactive.
`COc1cc(-c2nc3ccccc3s2)c([N+](=O)[O-])cc1OC`: the outcome (in the assay with Staphylococcus aureus [1]; with Escherichia coli [2]; in the assay with Providencia rettgeri [3]; in the assay on Serratia marcescens [4]; in the assay with Enterobacter cloacae [5]; in assay [6]) was Active. The result with Staphylococcus aureus [7], in the assay on Morganella morganii [8] and in the assay with Pseudomonas aeruginosa [9] was Active. Besides, the result in the assay with Enterococcus faecalis, in the assay on Listeria monocytogenes, with Streptococcus pyogenes and in the assay with Enterococcus faecium was inactive.
Regarding `O=[N+]([O-])c1ccc(F)cc1-c1nc2ccccc2s1`, the outcome with Staphylococcus aureus [1], in the assay on Escherichia coli [2], in the assay with Providencia rettgeri [3], with Serratia marcescens [4], in the assay on Enterobacter cloacae [5] and in the assay with Staphylococcus aureus [7] was Active. For the same molecule, the result with Morganella morganii [8] was Active. For the same molecule, the outcome (in the assay on Enterococcus faecalis; with Listeria monocytogenes; with Streptococcus pyogenes; in assay [6]; in the assay on Enterococcus faecium; in the assay with Pseudomonas aeruginosa [9]) was inactive.
With `C[C@H](N)C(=O)Nc1ccccc1-c1nc2ccccc2o1`, the outcome in the assay with Providencia rettgeri [10], in the assay with Serratia marcescens [11], with Enterobacter cloacae [12], with Pseudomonas aeruginosa [13], in the assay on Escherichia coli [14] and in the assay with Morganella morganii [15] was Active.
In the case of `NCCC(=O)Nc1ccccc1-c1nc2ccccc2o1`, the outcome with Providencia rettgeri [10], in the assay on Serratia marcescens [11], with Enterobacter cloacae [12], with Pseudomonas aeruginosa [13], in the assay on Escherichia coli [14] and with Morganella morganii [15] was Active.
In the case of `O=[N+]([O-])c1ccccc1-c1nc2ccccc2o1`, the outcome (in the assay with Staphylococcus aureus [1]; with Escherichia coli [2]; in the assay with Providencia rettgeri [3]; with Serratia marcescens [4]; in the assay on Enterobacter cloacae [5]; in assay [6]) was Active. Also, the result in the assay on Staphylococcus aureus [7], in the assay with Morganella morganii [8] and with Pseudomonas aeruginosa [9] was Active. In addition, the result in the assay with Enterococcus faecalis, in the assay on Listeria monocytogenes, in the assay on Streptococcus pyogenes and in the assay with Enterococcus faecium was inactive.
